Laboratory results: paper PMC5806153 (The Journal of pediatrics, 2018)
Where “and” joins values, the source holds several entries; their conditions need not be identical. Identical values can stand only once. Like-named read-outs stand apart in the source and are kept apart here.

What was measured:
[1] = historical nonobese peers, mean ± SD, ref Ward et al.[22], cited from earlier work
Safety and tolerability = assay type: in vivo, human
[2] = assay type: in vivo, human; conditions: for half-life / Cmax / AUC(0-t) / AUC(0-inf): human, plasma; for AUC(0-t): Uncorrected AUC0-last; for AUC(0-t) / AUC(0-inf) / % AUC0-∞ extrapolated from AUC0-last / AUC0-∞ corrected for TBW-normalized dose / CL/F normalized to TBW / Cmax corrected for LBW-normalized dose / Cmax corrected for TBW-normalized dose / Vd/F normalized to TBW: mean ± SD; for AUC(0-inf): Uncorrected AUC0-∞; for tlag: median (range)
In short: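 Fasted obese children 6–17 y, CYP2C19-genotyped (*2, *3, *4, *17; classed EM/IM/PM), received a single oral dose of ~1.2 mg/kg LBW. Catheter blood was drawn predose, half-hourly 0.5–4 h, and at 6 and 8 h, plus 12 h for PMs. Parent and sulfone metabolite were measured by validated LC-MS/MS in duplicate, using the mean. Noncompartmental analysis: λz from ≥3 terminal points, linear trapezoidal AUC, AUCinf = AUClast + CT/λz; Cmax and AUC corrected to 1 mg/kg TBW or LBW dose.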

[3] = both, oral, obese, age 6–11 y (n = 18)
[4] = both, oral, obese, age 12–17 y (n = 21)
[5] = non-PMs, Morbidly obese (BMI >99%), mean (SD)
[6] = non-PMs, obesity status Obese (BMI ≥95%), mean (SD)
[7] = obese non-PMs, ALT High (>Q3), mean (SD)
[8] = obese non-PMs, ALT Low (<Q1), mean (SD)
[9] = obese non-PMs, AST High (>Q3), mean (SD)
[10] = obese non-PMs, AST Low (<Q1), mean (SD)
[11] = obese non-PMs, Female, mean (SD)
[12] = obese non-PMs, Waist:hip ratio High (>Q3), mean (SD)
[13] = obese non-PMs, Waist:hip ratio Low (<Q1), mean (SD)
[14] = obese, 2C19 genotype EM, mean (SD)
[15] = obese, 2C19 genotype IM, mean (SD)
[16] = obese, age 6–11 y, non-PMs, mean, SD

In the case of `COc1ccnc(C[S+]([O-])c2nc3ccc(OC(F)F)cc3[nH]2)c1OC` (stereo not drawn) [pantoprazole], the “AUC0-∞ corrected for TBW-normalized dose” value ([1]; age 6–11 y (n = 13)) is given as 3.1 ± 1.4 mcg*h/mL/1 mg/kg TBW, the “CL/F normalized to TBW” value ([1]; age 6–11 y (n = 13)) is given as 0.40 ± 0.22 L/h/kg TBW and the “Cmax corrected for TBW-normalized dose” value ([1]; age 6–11 y (n = 13)) is given as 2.1 ± 1.1 mcg/mL/1 mg/kg TBW. The “Uncorrected AUC0-∞” value ([1]; age 6–11 y (n = 13)) was 3800 ± 1800 ng·h/mL, the “Vd/F normalized to TBW” value ([1]; age 6–11 y (n = 13)) was 0.40 ± 0.27 L/kg TBW and the t1/2 ([1]; age 6–11 y (n = 13)) was 42 ± 12 min. For the same compound, the “AUC0-∞ corrected for TBW-normalized dose” value ([1]; age 12–17 y (n = 11)) was 6.9 ± 3.4 mcg*h/mL/1 mg/kg TBW, the “CL/F normalized to TBW” value ([1]; age 12–17 y (n = 11)) was 0.18 ± 0.08 L/h/kg TBW and the “Cmax corrected for TBW-normalized dose” value ([1]; age 12–17 y (n = 11)) was 3.7 ± 1.8 mcg/mL/1 mg/kg TBW. The “Uncorrected AUC0-∞” value ([1]; age 12–17 y (n = 11)) was 4300 ± 3100 ng·h/mL, the “Uncorrected Cmax” value ([1]; age 12–17 y (n = 11)) was 2200 ± 1400 ng/mL and the “Vd/F normalized to TBW” value ([1]; age 12–17 y (n = 11)) was 0.21 ± 0.06 L/kg TBW. The t1/2 ([1]; age 12–17 y (n = 11)) was 54 ± 18 min, the “Study participants with AEs” value (Safety and tolerability; 7 of the 41 study participants, nine AEs, single oral dose) was 17% and the “Serious AEs” value (Safety and tolerability; 41 participants, single oral dose, follow-up day 10–13) was “No serious AEs”. For the same compound, the “Severity of AEs” value (Safety and tolerability; all AEs) was “mild”, the “AEs considered related to study drug” value (Safety and tolerability; two AEs (headache and hiccups)) was 5% and the half-life ([2]; both, im, t1/2, obese, 2C19 genotype IM, mean (SD)) was 63 min. For the same compound, the Cmax ([2]; both, oral) was 4100 ± 1180 ng/mL, the AUC(0-t) [2, 3] was 6170 ± 2170 ng·h/mL and the AUC(0-t) [2, 4] was 7470 ± 2800 ng·h/mL. The AUC(0-inf) [2, 3] was 6260 ± 2260 ng·h/mL, the AUC(0-inf) [2, 4] was 7690 ± 3450 ng·h/mL and the half-life ([2]; both, oral, t1/2, non-PMs, Morbidly obese (BMI >99%), mean (SD)) was 61.8 min. The half-life ([2]; both, oral, t1/2, non-PMs, obesity status Obese (BMI ≥95%), mean (SD)) was 58.2 min, the half-life ([2]; both, oral, t1/2, obese non-PMs, ALT High (>Q3), mean (SD)) was 57.6 min and the half-life ([2]; both, oral, t1/2, obese non-PMs, ALT Low (<Q1), mean (SD)) was 58.2 min. For the same compound, the half-life ([2]; both, oral, t1/2, obese non-PMs, AST High (>Q3), mean (SD)) was 51 min, the half-life ([2]; both, oral, t1/2, obese non-PMs, AST Low (<Q1), mean (SD)) was 63.6 min and the half-life ([2]; both, oral, t1/2, obese, 2C19 genotype EM, mean (SD)) was 57 min. The half-life ([2]; both, oral, t1/2, obese, age 12–17 y, mean, SD) was 64.8 ± 15.6 min, the Cmax ([2]; both, po) was 4270 ± 1430 ng/mL and the half-life ([2]; female, oral, t1/2, obese non-PMs, mean (SD)) was 61.8 min. For the same compound, the half-life ([2]; male, oral, t1/2, obese non-PMs, mean (SD)) was 57 min, the “AUC0-∞ corrected for LBW-normalized dose” value [2, 5] was 6.17 (1.89) mcg*h/mL/1 mg/kg LBW and the “CL/F normalized by LBW” value [2, 5] was 0.18 (0.06) L/h/kg LBW. For the same compound, the “Vd/F normalized by LBW” value [2, 5] was 0.25 (0.05) L/kg LBW, the “AUC0-∞ corrected for LBW-normalized dose” value [2, 6] was 6.36 (2.97) mcg*h/mL/1 mg/kg LBW and the “CL/F normalized by LBW” value [2, 6] was 0.20 (0.11) L/h/kg LBW. For the same compound, the “Vd/F normalized by LBW” value [2, 6] was 0.25 (0.09) L/kg LBW, the “AUC0-∞ corrected for LBW-normalized dose” value [2, 7] was 6.12 (2.08) mcg*h/mL/1 mg/kg LBW and the “CL/F normalized by LBW” value [2, 7] was 0.18 (0.07) L/h/kg LBW. For the same compound, the “Vd/F normalized by LBW” value [2, 7] was 0.25 (0.09) L/kg LBW, the “AUC0-∞ corrected for LBW-normalized dose” value [2, 8] was 5.75 (1.97) mcg*h/mL/1 mg/kg LBW and the “CL/F normalized by LBW” value [2, 8] was 0.19 (0.06) L/h/kg LBW. The “Vd/F normalized by LBW” value [2, 8] was 0.25 (0.04) L/kg LBW, the “AUC0-∞ corrected for LBW-normalized dose” value [2, 9] was 5.66 (1.40) mcg*h/mL/1 mg/kg LBW and the “CL/F normalized by LBW” value [2, 9] was 0.19 (0.06) L/h/kg LBW. The “Vd/F normalized by LBW” value [2, 9] was 0.23 (0.05) L/kg LBW, the “AUC0-∞ corrected for LBW-normalized dose” value [2, 10] was 6.04 (1.97) mcg*h/mL/1 mg/kg LBW and the “CL/F normalized by LBW” value [2, 10] was 0.19 (0.09) L/h/kg LBW. The “Vd/F normalized by LBW” value [2, 10] was 0.27 (0.06) L/kg LBW, the “Vd/F normalized by LBW” value ([2]; obese non-PMs, Female (n = 18), mean (SD)) was 0.28 (0.08) L/kg LBW and the “Vd/F normalized by LBW” value ([2]; obese non-PMs, Female (n = 18), mean (SD), listed as Pantoprazole) was 0.28 [0.08] L/kg LBW. The “AUC0-∞ corrected for LBW-normalized dose” value [2, 11] was 6.03 (3.20) mcg*h/mL/1 mg/kg LBW, the “CL/F normalized by LBW” value [2, 11] was 0.21 (0.11) L/h/kg LBW and the “Vd/F normalized by LBW” value ([2]; obese non-PMs, Male (n = 17), mean (SD)) was 0.22 (0.06) L/kg LBW. The “Vd/F normalized by LBW” value ([2]; obese non-PMs, Male (n = 17), mean (SD), listed as Pantoprazole) was 0.22 [0.06] L/kg LBW, the “AUC0-∞ corrected for LBW-normalized dose” value ([2]; obese non-PMs, Male, mean (SD)) was 6.57 (1.88) mcg*h/mL/1 mg/kg LBW and the “CL/F normalized by LBW” value ([2]; obese non-PMs, Male, mean (SD)) was 0.17 (0.06) L/h/kg LBW. For the same compound, the “AUC0-∞ corrected for LBW-normalized dose” value [2, 12] was 6.63 (3.57) mcg*h/mL/1 mg/kg LBW, the “CL/F normalized by LBW” value [2, 12] was 0.20 (0.13) L/h/kg LBW and the “Vd/F normalized by LBW” value [2, 12] was 0.24 (0.09) L/kg LBW. For the same compound, the “AUC0-∞ corrected for LBW-normalized dose” value [2, 13] was 5.76 (2.31) mcg*h/mL/1 mg/kg LBW, the “CL/F normalized by LBW” value [2, 13] was 0.20 (0.09) L/h/kg LBW and the “Vd/F normalized by LBW” value [2, 13] was 0.28 (0.08) L/kg LBW. The “AUC0-∞ corrected for LBW-normalized dose” value [2, 14] was 5.09 (1.81) mcg*h/mL/1 mg/kg LBW, the “CL/F normalized by LBW” value [2, 14] was 0.23 (0.10) L/h/kg LBW and the “Vd/F normalized by LBW” value [2, 14] was 0.29 (0.07) L/kg LBW. The “AUC0-∞ corrected for LBW-normalized dose” value [2, 15] was 7.90 (2.72) mcg*h/mL/1 mg/kg LBW, the “CL/F normalized by LBW” value [2, 15] was 0.14 (0.05) L/h/kg LBW and the “Vd/F normalized by LBW” value [2, 15] was 0.20 (0.04) L/kg LBW. The tlag ([2]; obese, age 6–11 y (n = 18), single oral dose) was 1.5 (1.0–3) h, the “% AUC0-∞ extrapolated from AUC0-last” value ([2]; obese, age 6–11 y (n = 18)) was 1.2 ± 1.6% and the “AUC0-∞ corrected for TBW-normalized dose” value ([2]; obese, age 6–11 y (n = 18)) was 8.87 ± 4.00 mcg*h/mL/1 mg/kg TBW. The “CL/F normalized to TBW” value ([2]; obese, age 6–11 y (n = 18)) was 0.14 ± 0.07 L/h/kg TBW, the “Cmax corrected for LBW-normalized dose” value ([2]; obese, age 6–11 y (n = 18)) was 3.87 ± 1.39 mcg/mL/1 mg/kg LBW and the “Cmax corrected for TBW-normalized dose” value ([2]; obese, age 6–11 y (n = 18)) was 5.99 ± 2.13 mcg/mL/1 mg/kg TBW. For the same compound, the “Vd/F normalized to TBW” value ([2]; obese, age 6–11 y (n = 18)) was 0.16 ± 0.05 L/kg TBW, the “AUC0-∞ corrected for LBW-normalized dose” value [2, 16] was 5.73 ± 2.48 mcg*h/mL/1 mg/kg LBW and 5.73 (2.48) mcg*h/mL/1 mg/kg LBW and the “CL/F normalized to LBW” value [2, 16] was 0.21 ± 0.11 L/h/kg LBW and 0.21 (0.11) L/h/kg LBW. The “Vd/F normalized to LBW” value [2, 16] was 0.25 ± 0.09 L/kg LBW and 0.25 (0.09) L/kg LBW, the “% AUC0-∞ extrapolated from AUC0-last” value ([2]; obese, age 12–17 y (n = 21)) was 2.5 ± 3.3% and the “AUC0-∞ corrected for TBW-normalized dose” value ([2]; obese, age 12–17 y (n = 21)) was 11.56 ± 4.81 mcg*h/mL/1 mg/kg TBW. For the same compound, the “CL/F normalized to TBW” value ([2]; obese, age 12–17 y (n = 21)) was 0.10 ± 0.04 L/h/kg TBW, the “Cmax corrected for LBW-normalized dose” value ([2]; obese, age 12–17 y (n = 21)) was 3.7 ± 0.99 mcg/mL/1 mg/kg LBW and the “Cmax corrected for TBW-normalized dose” value ([2]; obese, age 12–17 y (n = 21)) was 6.23 ± 1.73 mcg/mL/1 mg/kg TBW. For the same compound, the “Vd/F normalized to TBW” value ([2]; obese, age 12–17 y (n = 21)) was 0.14 ± 0.04 L/kg TBW, the tlag ([2]; obese, age 12–17 y (n = 21)) was 2.0 (1.0–8.0) h and the “AUC0-∞ corrected for LBW-normalized dose” value ([2]; obese, age 12–17 y, mean, SD) was 6.82 ± 2.70 mcg*h/mL/1 mg/kg LBW and 6.82 (2.70) mcg*h/mL/1 mg/kg LBW. For the same compound, the “CL/F normalized to LBW” value ([2]; obese, age 12–17 y, mean, SD) was 0.17 ± 0.06 L/h/kg LBW and 0.17 (0.06) L/h/kg LBW, the “Vd/F normalized to LBW” value ([2]; obese, age 12–17 y, mean, SD) was 0.25 ± 0.07 L/kg LBW and 0.25 (0.07) L/kg LBW and the “AUC0-∞, PM relative to all the non-PMs” value ([2]; only CYP2C19 PM vs non-PMs, higher) was “greater than 2 fold”.
